Legend:
[1] = biological target: T1, Leucine aminopeptidase (Sus scrofa, UniProt Q29571); assay: Drug level assessed as porcine leucine aminopeptidase-mediated compound formation treated with (Z)-N,N''-(3-Methoxy-6-(3,4,5-trimethoxystyryl)-1,2-phenylene)bis(2-aminoacetamide) after 25 hrs using 1.5 units of enzyme by HPLC analysis; format: ADME; conditions: pig
T1 sequence (Q29571 whole entry): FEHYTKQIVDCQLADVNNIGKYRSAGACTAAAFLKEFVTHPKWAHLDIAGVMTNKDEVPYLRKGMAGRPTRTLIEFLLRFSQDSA
How it was run: (§1)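 Porcine kidney microsomal LAP; units defined with 24 mM L-leucine p-nitroanilide in 50 mM sodium phosphate pH 7.2 at 37 °C. Enzyme preincubated in the same buffer at 37 °C, then substrate added. Aliquots were quenched with acetonitrile on ice, centrifuged and run on C18 HPLC (acetonitrile/water, 0.05% TFA, 1.0 mL/min, 22 °C, diode-array UV). Cleavage % from the parent/prodrug peak-area ratio; amounts from calibration curves.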

[2] = biological target: Tubulin (Bos taurus, UniProt Q6B856+Q862L2+Q862F3); assay: Inhibition of bovine brain tubulin polymerization preincubated for 15 mins by spectrophotometric analysis
How it was run: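 Purified bovine brain tubulin, 1.0 mg/mL (10 μM), in 0.8 M monosodium glutamate pH 6.6 with 4% DMSO and varied compound. Temperature jumped from 0 to 30 °C; turbidity at 350 nm followed for 20 min.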

[3] = biological target: T1, Leucine aminopeptidase; assay: Drug level assessed as porcine leucine aminopeptidase-mediated compound formation treated with (Z)-N,N''-(3-Methoxy-6-(3,4,5-trimethoxystyryl)-1,2-phenylene)bis(2-aminoacetamide) after 25 hrs using 3.7 units of enzyme by HPLC analysis; format: ADME; conditions: pig; how it was run: as §1
[4] = Cytotoxicity against human SKOV3 cells assessed as growth inhibition after 48 hrs by SRB assay; format: functional, SK-OV-3; conditions: Homo sapiens, SK-OV-3, 48 h
How it was run: (§2)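 Cells kept at 37 °C, 5% CO2, up to passage 15. Plated at 7500 cells/well in DMEM with 5% FBS and 1% gentamycin, grown 24 h, then given 10-fold serial dilutions for 48 h. Fixed with 10% TCA (final), SRB-stained, read at 540 nm, normalized at 630 nm. GI50 is the concentration halving net protein staining versus controls, taken from optical density data.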

[5] = biological target: T1, Leucine aminopeptidase; assay: Drug level assessed as porcine leucine aminopeptidase-mediated compound formation treated with (Z)-N,N''-(3-Methoxy-6-(3,4,5-trimethoxystyryl)-1,2-phenylene)bis(2-aminoacetamide) after 25 hrs using 0.12 units of enzyme by HPLC analysis; format: ADME; conditions: pig; how it was run: as §1
[6] = Cytotoxicity against human DU145 cells assessed as growth inhibition after 48 hrs by SRB assay; format: functional, DU-145; how it was run: as §2
[7] = tested on: NCI-H460; assay: Cytotoxicity against human NCI-H460 cells assessed as growth inhibition after 48 hrs by SRB assay; format: functional; how it was run: as §2

With `COc1ccc(/C=C\c2cc(OC)c(OC)c(OC)c2)c(N)c1N` the Drug metabolism [1] was “metabolite_detected”, the IC50 [2] was 1500 nM and the Drug metabolism [3] was “metabolite_detected”. For the same compound, the GI50 [4] was 23.5 nM, the Drug metabolism [5] was “metabolite_detected” and the GI50 [6] was 39.1 nM. The GI50 [7] was 35.9 nM.

Reference: ChEMBL document CHEMBL3763088, “Design, synthesis, and biological evaluation of water-soluble amino acid prodrug conjugates derived from combretastatin, dihydronaphthalene, and benzosuberene-based parent vascular disrupting agents” (Bioorg Med Chem, 2016)
